High-throughput results: PubChem BioAssay, several laboratories
Most compounds without a hit are left out; they make up all but 2.4% or so of the library.
MT stabilize HCS: stabilizes microtubules in HeLa cells | HeLa tubulin immunostaining HCS, 24 h; share of cells brighter than vehicle mean+2SD | % tubulin-high responders, % at 10 µM | 200,000 tested, 0.83% active;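 active = plate Z-score above 3 for both tubulin-high and condensed-nucleus cell shares, with cell loss under 80%, at 10 µM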;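 also: anti alpha tubulin signal scored within the nucleus-defined area of each cell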
STAT3 inh: inhibitors of IL-6 induced STAT3 signaling; inhibition, % at 5.5 µM; U3A cells, IL-6 STAT3-luciferase reporter, luminescence; host cell line lacks STAT1; 190,000 tested, 0.89% active;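 active = inhibition above the mean inhibition across all screened compounds plus 3 SD, cut at about 44% in these data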
STAT3 activator: activators of IL-6 induced STAT3 signaling; U3A cells, IL-6 STAT3-luciferase reporter, luminescence; 100% = signal with IL-6 EC80 alone; activation (% of control), % at 5.6 µM; 190,000 tested, 0.91% active; AID 871;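 active = activation above the screen-wide mean of compound activation plus 3 SD, cut at about 130% in these data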
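system = STAT3-luciferase reporter U3A cells | reagent = IL-6 stimulus at 33 ng/mL final | timing = 1 h compound pre-exposure, 6 h IL-6 stimulation, 37 °C | measured by = luminescence | evaluation = % activation versus median of IL-6-stimulated wells | control set = IL-6-only wells as 100% reference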
b-catenin transl: alters nuclear translocation of beta-catenin in HeLa cells. 190,000 tested, 0.3% active. AID 1665. nuclear translocation activity, % at 5 µM. immunofluorescence imaging;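 active = nuclear translocation activity above 50% at 5 µM, with a well cell count of 50 or more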;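 also: per-cell ratio of nuclear to cytoplasmic median beta-catenin stain intensity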
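assay system = human HeLa cells, endogenous beta-catenin | times = compound treatment 24 h, 37°C, 5% CO2 | detection = Anti-beta-catenin immunofluorescence on PFA-fixed, Triton-permeabilized cells, DAPI nuclei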
STAT1 inh: STAT1 signaling inhibition | inhibition, % at 5.5 µM | AID 920 | NIH 3T3 STAT1-luciferase reporter, IFN-gamma, luminescence | 200,000 tested, 0.35% active;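 active = inhibition above a set limit, the mean inhibition across all tested compounds plus 3 SD, cut at about 34% in these data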
Hits are given with their value; – = inactive; · = no result given.

SMILES	MT stabilize HCS	STAT3 inh	STAT3 activator	b-catenin transl	STAT1 inh
C=CCCC(=O)Nc1nc(C)c(-c2csc(Nc3cc(Cl)ccc3OC)n2)s1	54	–	–	–	–
COc1ccc(Nc2cc(C)nc(NCc3ccccc3)n2)cc1	·	·	·	–	·
CC(=O)Nc1ccc(C(=O)OCC(=O)NCc2ccc(Cl)cc2)cc1	32	–	–	50	–
CCCCNc1ncnc2c1cnn2-c1ccccc1	32	–	–	77	–
Cc1ccc(C2NC(=O)c3ccccc3N2)s1 (stereo unspecified)	43	–	–	94	–
COc1ccc2[nH]c3c(N4CCc5ccccc5C4)ncnc3c2c1	·	·	·	115	·
CCN(CC)C(=O)c1cc(C(C)(C)C)c(O)c(C(C)(C)C)c1	–	–	–	–	–
Clc1ccc(/C=N/Nc2nnc(-c3ncc[nH]3)c3ccccc23)cc1	–	–	–	–	–
COCCOC(=O)c1[nH]c2c(c1C)C(=O)CC(c1ccco1)C2 (stereo unspecified)	–	–	–	66	–
Cc1cc(F)ccc1S(=O)(=O)Nc1ccccc1C(=O)NCc1cccnc1	–	–	–	–	–
Cc1nn(-c2nc3ccccc3s2)c(N)c1Sc1ccc(F)cc1	–	–	158.0	–	–
CCOC(=O)C1(Cc2cccc(Cl)c2)CCCN(C(=O)c2cccc(C)n2)C1 (stereo unspecified)	–	–	–	–	–
CC(C)CC(NS(=O)(=O)c1ccccc1)C(=O)O (stereo unspecified)	–	–	–	–	–
CC(CCc1ccccc1)NC(=O)c1ccc(C(=O)NC(C)CCc2ccccc2)cc1 (stereo unspecified)	–	60	–	·	–
NNC(=O)c1nc(Cl)c(Cl)c(N)c1Cl	·	·	·	–	·
O=S(=O)(Nc1cc(Sc2cccc3cccnc23)c(O)c2ccccc12)c1ccc(F)cc1	–	–	184	–	–
CCn1c2ccccc2c2cc(NC(=O)c3cccc(OC)c3)ccc21	31	–	–	–	–
CCc1ccc(S(=O)(=O)/N=C2/C=C(Sc3ncn[nH]3)C(=O)c3ccccc32)cc1	–	–	139.1	–	–
O=C(CCc1nc(-c2ccccc2F)no1)Nc1ccc(Oc2ccccc2)cc1	24	–	–	–	–
N#Cc1cc(-c2ccccc2)oc1NC(=O)c1ccccc1	44	–	–	–	–
CCCCCCCCCn1c2c(c(=N)c3c1CCC3)CCCC2	26	76	–	–	52
O=S(=O)(c1ccc(Cl)cc1)N1c2ccccc2Oc2nc3ccccc3nc21	24.5	–	–	–	–
Cc1ccc(C2CC(=O)Nc3cc4c(cc32)OCO4)o1 (stereo unspecified)	–	–	–	–	–
COc1cc(NC(=O)c2cc3c(C)nc4ccccc4c3o2)cc(OC)c1OC	–	–	–	·	–
COc1ccc(C(C)=O)cc1COc1nc(C)nc2ccccc12	15	–	–	–	–
SMILES	MT stabilize HCS	STAT3 inh	STAT3 activator	b-catenin transl	STAT1 inh
CCS(=O)(=O)Nc1ccc(C2=NN(C(=S)Nc3ccccc3)C(c3ccco3)C2)cc1 (stereo unspecified)	22	–	–	–	–
O=C(/C=C/c1cccc([N+](=O)[O-])c1)NCCSCc1cccc(Cl)c1	–	–	–	–	–
O=C(c1ccc(S(=O)(=O)N2CCC(c3nc4ccccc4s3)CC2)cc1)N1CCOCC1	·	·	·	–	·
Cc1cc(C)n(-c2ccc(C(=O)N3CC(C)OC(C)C3)cc2)n1 (stereo unspecified)	–	–	–	–	–
Cc1ccnc(SCc2nc3ccccc3s2)n1	–	–	135.6	–	–
Cn1nc(C(C)(C)C)cc1C(=O)Sc1cccc(Br)c1	·	·	·	–	·
c1ccc2nc(-c3nc4ccccc4[nH]3)ccc2c1	–	82.6	–	–	38.8
CNc1c(N)c(=O)oc2ccccc12	–	–	–	–	–
COc1ccc(-c2nc(CS(=O)CC(=O)NCc3ccco3)c(C)o2)cc1 (stereo unspecified)	–	–	–	–	–
CCCC(=O)Nc1ccc(C(=O)Nc2cccc(OC)c2)cc1	–	–	–	–	–
CCS(=O)(=O)Nc1ccc(C2=NN(C(=O)c3ccco3)C(c3cccc(F)c3)C2)cc1 (stereo unspecified)	–	–	–	–	63
CCn1c2ccccc2c2cc(/C=N/NC(=O)c3cccc(C)c3)ccc21	30	–	–	–	–
COCCNC(=O)CCSc1nc(-c2ccc(OC)cc2)cc(C(F)(F)F)n1	–	–	–	–	–
CC(C)CN=C(NS(=O)(=O)c1ccccc1)C(Cl)(Cl)Cl	–	–	–	52	–
O=S(=O)(NC1c2cccc3cccc(c23)C1N1CCN(CCO)CC1)c1ccccc1 (stereo unspecified)	–	–	134	–	–
